Data taken from ChEMBL document CHEMBL1126281, “Synthesis and dopaminergic activity of some 3-(1,2,3,6-tetrahydro-1-pyridylalkyl)indoles. A novel conformational model to explain structure-activity relationships” (J Med Chem, 1992).

Experiments:
D(2) dopamine receptor [1] = molecular target: T1, D(2) dopamine receptor (Rattus norvegicus, UniProt P61169); assay: Evaluated for its ability to displace tritiated receptor ligand in rat striatal membranes 3[H]spiperone, a dopamine antagonist; assay type: functional, cell membranes, Striatum, Membrane
D(2) dopamine receptor [2] = molecular target: T1, D(2) dopamine receptor; assay: Evaluated for its ability to displace tritiated receptor ligand in rat striatal membranes [3H]ADTN, a dopamine agonist; assay type: functional, cell membranes, Striatum, Membrane
Rattus norvegicus [3] = assay: Evaluated in vivo for its ability to induce contralateral rotational behavior in rats with unilateral, 6-hydroxy DA induced lesions of the substantia nigra at 3 mg/kg dosage orally; assay type: functional; details: route oral
How it was run: (§1)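 Rats given a unilateral 6-hydroxydopamine injection into the substantia nigra (8 μg per rat) at least 1 month earlier. Drug was given orally or subcutaneously and contralateral turns were recorded. Totals are cumulative at 1 h or 2 h after dosing, reported as means ± SEM with n = 3-6 rats.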

Rattus norvegicus [4] = assay: Compound was evaluated for D2 dopaminergic activity measured as total contralateral turns expressed as mean after 1 hr at a dose of 3 mg/kg peroral administration.; assay type: functional; details: route oral; how it was run: as §1
D(2) dopamine receptor [5] = molecular target: T1, D(2) dopamine receptor; assay: Compound was evaluated for its ability to displace tritiated receptor ligand in rat striatal membranes [3H]ADTN, a dopamine agonist; assay type: functional, cell membranes, Striatum, Membrane
Rattus norvegicus [6] = assay: Compound was evaluated for D2 dopaminergic activity measured as total contralateral turns expressed as mean after 2 hr at a dose of 0.3 mg/kg administered subcutaneously; assay type: functional; details: route subcutaneous; how it was run: as §1
Rattus norvegicus [7] = assay: Compound was evaluated for D2 dopaminergic activity measured as total contralateral turns expressed as mean after 2 hr at a dose of 3 mg/kg peroral administration.; assay type: functional; details: route oral; how it was run: as §1
Rattus norvegicus [8] = assay: Compound was evaluated for D2 dopaminergic activity measured as total contralateral turns expressed as mean after 1 hr at a dose of 0.3 mg/kg peroral administration.; assay type: functional; details: route oral; how it was run: as §1
Rattus norvegicus [9] = assay: Compound was evaluated for D2 dopaminergic activity measured as total contralateral turns expressed as mean after 2 hr at a dose of 0.3 mg/kg peroral administration.; assay type: functional; details: route oral; how it was run: as §1
Rattus norvegicus [10] = assay: Compound was evaluated for D2 dopaminergic activity measured as total contralateral turns expressed as mean after 1 hr at a dose of 0.1 mg/kg administered subcutaneously; assay type: functional; details: route subcutaneous; how it was run: as §1
Rattus norvegicus [11] = assay: Compound was evaluated for D2 dopaminergic activity measured as total contralateral turns expressed as mean after 1 hr at a dose of 0.3 mg/kg administered subcutaneously; assay type: functional; details: route subcutaneous; how it was run: as §1
Rattus norvegicus [12] = assay: Compound was evaluated for increase striatal acetyl choline (AcCh) concentration in intact rat administered subcutaneously.; assay type: functional; details: sc
Rattus norvegicus [13] = assay: Compound was evaluated for D2 dopaminergic activity measured as total contralateral turns expressed as mean after 2 hr at a dose of 1 mg/kg peroral administration; assay type: functional; details: route oral; how it was run: as §1
Rattus norvegicus [14] = assay: Compound was evaluated for D2 dopaminergic activity measured as total contralateral turns expressed as mean after 1 hr at a dose of 1 mg/kg peroral administration; assay type: functional; details: route oral; how it was run: as §1
Rattus norvegicus [15] = assay: Compound was evaluated for D2 dopaminergic activity measured as total contralateral turns expressed as mean after 2 hr at a dose of 0.1 mg/kg administered subcutaneously; assay type: functional; details: route subcutaneous; how it was run: as §1
Rattus norvegicus [16] = assay: Compound was evaluated for D2 dopaminergic activity measured as total contralateral turns after 1 hr at a dose of 0.03 mg/kg administered subcutaneously.; assay type: functional; details: route subcutaneous; how it was run: as §1
Rattus norvegicus [17] = assay: Compound was evaluated for D2 dopaminergic activity measured as total contralateral turns after 1 hr at a dose of 0.1 mg/kg administered subcutaneously.; assay type: functional; details: route subcutaneous; how it was run: as §1
D(2) dopamine receptor [18] = molecular target: T1, D(2) dopamine receptor; assay: Compound was evaluated for its ability to displace tritiated receptor ligand in rat striatal membranes 3[H]spiperone, a dopamine antagonist; assay type: functional, cell membranes, Striatum, Membrane
How it was run: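 Rat striatal membranes (0.3–1.0 mg protein/mL) with 0.1 nmol/l [³H]spiperone in 50 mmol Tris/HCl, pH 7.7, plus 0.1% ascorbic acid. Incubated 15 min at 37 °C, stopped by rapid filtration and three ice-cold washes. Nonspecific binding was defined with 1 μmol/L (+)-butaclamol. Values are means ± SD of 2-4 independent determinations, with triplicates per concentration.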

Rattus norvegicus [19] = assay: Compound was evaluated for D2 dopaminergic activity measured as total contralateral turns after 1 hr at a dose of 3 mg/kg peroral administration.; assay type: functional; details: route oral; how it was run: as §1
Rattus norvegicus [20] = assay: Compound was evaluated for D2 dopaminergic activity measured as total contralateral turns after 1 hr at a dose of 0.3 mg/kg peroral administration.; assay type: functional; details: route oral; how it was run: as §1
Rattus norvegicus [21] = assay: Compound was evaluated for D2 dopaminergic activity measured as total contralateral turns after 2 hr at a dose of 3 mg/kg peroral administration.; assay type: functional; details: route oral; how it was run: as §1
Rattus norvegicus [22] = assay: Compound was evaluated for D2 dopaminergic activity measured as total contralateral turns after 2 hr at a dose of 0.03 mg/kg administered subcutaneously.; assay type: functional; details: route subcutaneous; how it was run: as §1
Rattus norvegicus [23] = assay: Compound was evaluated for D2 dopaminergic activity measured as total contralateral turns after 2 hr at a dose of 0.1 mg/kg administered subcutaneously.; assay type: functional; details: route subcutaneous; how it was run: as §1
Rattus norvegicus [24] = assay: Compound was evaluated for D2 dopaminergic activity measured as total contralateral turns after 2 hr at a dose of 1 mg/kg peroral administration.; assay type: functional; details: route oral; how it was run: as §1
Rattus norvegicus [25] = assay: Compound was evaluated for D2 dopaminergic activity measured as total contralateral turns after 2 hr at a dose of 0.1 mg/kg peroral administration.; assay type: functional; details: route oral; how it was run: as §1
Rattus norvegicus [26] = assay: compound was evaluated for increase striatal acetyl choline (AcCh) concentration in intact rat administered subcutaneously.; assay type: functional; details: sc
Rattus norvegicus [27] = assay: Compound was evaluated for D2 dopaminergic activity measured as total contralateral turns after 1 hr at a dose of 1 mg/kg peroral administration.; assay type: functional; details: route oral; how it was run: as §1
Rattus norvegicus [28] = assay: Compound was evaluated for D2 dopaminergic activity measured as total contralateral turns after 1 hr at a dose of 0.1 mg/kg peroral administration.; assay type: functional; details: route oral; how it was run: as §1
Rattus norvegicus [29] = assay: Compound was evaluated for D2 dopaminergic activity measured as total contralateral turns after 2 hr at a dose of 0.3 mg/kg peroral administration.; assay type: functional; details: route oral; how it was run: as §1

T1 sequence (P61169 whole entry): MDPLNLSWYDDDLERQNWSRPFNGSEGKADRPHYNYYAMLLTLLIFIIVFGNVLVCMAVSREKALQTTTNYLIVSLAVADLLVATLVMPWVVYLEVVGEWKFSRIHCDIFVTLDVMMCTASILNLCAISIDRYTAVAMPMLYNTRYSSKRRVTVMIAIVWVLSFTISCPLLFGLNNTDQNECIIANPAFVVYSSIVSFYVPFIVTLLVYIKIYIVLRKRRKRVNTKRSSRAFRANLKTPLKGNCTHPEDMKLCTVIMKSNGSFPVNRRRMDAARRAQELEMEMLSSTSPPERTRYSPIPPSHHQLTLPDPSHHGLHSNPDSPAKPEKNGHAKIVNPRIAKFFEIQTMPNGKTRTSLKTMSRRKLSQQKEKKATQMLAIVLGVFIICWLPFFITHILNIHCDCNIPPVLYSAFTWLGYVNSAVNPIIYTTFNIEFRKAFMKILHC

Compound | IC50 (D(2) dopamine receptor [1]) | Ki (D(2) dopamine receptor [2]) | Turns/first hour (Rattus norvegicus [3]) | other results
C1=C(c2ccccc2)CCN(CCc2c[nH]c3ccccc23)C1 | 100 nM | 81 nM | <50 | 
COc1ccc2[nH]cc(CCCCN3CC=C(c4ccccc4)CC3)c2c1 | 20 nM | 4.4 nM | 504 | 
Clc1ccc(C2=CCN(CCCCc3c[nH]c4ccccc34)CC2)cc1 | 100 nM | 46 nM | 100 | 
Oc1ccc2c(CCCCN3CC=C(c4ccccc4)CC3)c[nH]c2c1 | 8 nM | 2.5 nM | 786 | 
C1=CCN(CCCCc2c[nH]c3ccccc23)CC1 | > 1000 nM | > 1000 nM | <100 | 
C1=C(c2ccccc2)CCN(CCCCCCc2c[nH]c3ccccc23)C1 | 40 nM | 4.3 nM | <100 | 
COc1ccc2c(CCCCN3CC=C(c4ccccc4)CC3)c[nH]c2c1 | 9 nM | 1.8 nM | 792 | 
Cn1cc(CCCCN2CC=C(c3ccccc3)CC2)c2ccccc21 | 100 nM | 15 nM | 121 | 
Clc1ccccc1C1=CCN(CCCCc2c[nH]c3ccccc23)CC1 | 100 nM | 21 nM | <50 | 
C1=C(c2ccccc2)CCN(CCCc2c[nH]c3ccccc23)C1 | 50 nM | 12 nM | ~250 | 
Fc1ccccc1C1=CCN(CCCCc2c[nH]c3ccccc23)CC1 | 20 nM | 4 nM | 186 | 
Clc1ccc2[nH]cc(CCCCN3CC=C(c4ccccc4)CC3)c2c1 | 50 nM | 3.1 nM | <50 | 
Fc1ccc2[nH]cc(CCCCN3CC=C(c4ccccc4)CC3)c2c1 | 10 nM | 1.6 nM | 552 | 
Cc1[nH]c2ccccc2c1CCCCN1CC=C(c2ccccc2)CC1 | 50 nM | 5.4 nM | 318 | 
COc1ccc(C2=CCN(CCCCc3c[nH]c4ccccc34)CC2)cc1 | 700 nM | 41 nM | <50 | 
C1=C(c2ccccc2)CCN(CCCCCc2c[nH]c3ccccc23)C1 | 60 nM | 13 nM | <50 | 
C1=C(c2ccccc2)CCN(CCCCc2c[nH]c3ccccc23)C1 | 105 nM |  | 864 | Turns (Rattus norvegicus [4]): 825; Ki (D(2) dopamine receptor [5]): 6.39 nM; Turns (Rattus norvegicus [6]): 936; Turns (Rattus norvegicus [7]): 1731; Turns (Rattus norvegicus [8]): 99; Turns (Rattus norvegicus [9]): 236; Turns (Rattus norvegicus [10]): 44; Turns (Rattus norvegicus [11]): 422; ED50 (Rattus norvegicus [12]): > 3 mg/kg; Turns (Rattus norvegicus [13]): 412; Turns (Rattus norvegicus [14]): 201; Turns (Rattus norvegicus [15]): 68
c1ccc(C2CCN(CCCCc3c[nH]c4ccccc34)CC2)cc1 | > 100 nM | > 100 nM | <50 | 
Fc1ccc(C2=CCN(CCCCc3c[nH]c4ccccc34)CC2)cc1 | 90 nM | 15 nM | <100 | 
CN1CCc2cccc3c2[C@H]1Cc1ccc(O)c(O)c1-3 [APOMORPHINE] |  |  |  | Turns (Rattus norvegicus [16]): 1268; ED50 (Rattus norvegicus [12]): 0.28 mg/kg
Oc1ccc2[nH]cc(CCCCN3CC=C(c4ccccc4)CC3)c2c1 [ROXINDOLE] |  | 0.88 nM | 948 | Turns (Rattus norvegicus [17]): 1132; IC50 (D(2) dopamine receptor [18]): 5.95 nM; Turns (Rattus norvegicus [19]): 926; Turns (Rattus norvegicus [16]): 399; Turns (Rattus norvegicus [20]): 397; Turns (Rattus norvegicus [21]): 2010; Turns (Rattus norvegicus [22]): 718; Turns (Rattus norvegicus [23]): 2246; Turns (Rattus norvegicus [24]): 1694; Turns (Rattus norvegicus [25]): 287; ED50 (Rattus norvegicus [26]): > 30 mg/kg; Turns (Rattus norvegicus [27]): 830; Turns (Rattus norvegicus [28]): 251; Turns (Rattus norvegicus [29]): 534
